Experimental data reported in ChEMBL document CHEMBL4330057, “Second generation of diazachrysenes: Protection of Ebola virus infected mice and mechanism of action” (Eur J Med Chem, 2019).
Calls of active or inactive are those of the source. The calls are words filed in the database; no cut-off is given here.

How the values were obtained:
[1] = system: Ebolavirus; assay: Antiviral activity against Ebolavirus H. sapiens-wt/1995/Kikwit-9510621 infected in African green monkey Vero cells assessed as inhibition of viral infection pretreated for 2 hrs followed by viral infection and measured after 48 hrs by EboV GP immunostaining based high content imaging analysis; type: functional, organism-based; details: Orthoebolavirus, H. sapiens-wt/1995/Kikwit-9510621, Vero
[2] = Toxicity in 6 hrs post fertilized zebrafish embryo assessed as tail detachment up to 50 uM up to 120 hrs post fertilization by inverted microscopic method; set-up: species or system Danio rerio; details: in vivo
[3] = Toxicity in 6 hrs post fertilized zebrafish embryo assessed as teratogenic effect by measuring malformation of head up to 50 uM up to 120 hrs post fertilization by inverted microscopic method; type: tissue-based, Danio rerio; details: in vivo
[4] = Toxicity in 6 hrs post fertilized zebrafish embryo assessed as teratogenic effect by measuring malformation of eyes up to 50 uM up to 120 hrs post fertilization by inverted microscopic method; set-up: species or system Danio rerio; details: in vivo
[5] = Toxicity in 6 hrs post fertilized zebrafish embryo assessed as teratogenic effect by measuring malformation of sacculi/otoliths up to 50 uM up to 120 hrs post fertilization by inverted microscopic method; set-up: species or system Danio rerio; details: in vivo
[6] = Toxicity in 6 hrs post fertilized zebrafish embryo assessed as teratogenic effect by measuring malformation of notochord up to 50 uM up to 120 hrs post fertilization by inverted microscopic method; type: tissue-based, Danio rerio; details: in vivo
[7] = Toxicity in 6 hrs post fertilized zebrafish embryo assessed as teratogenic effect by measuring malformation of tail up to 50 uM up to 120 hrs post fertilization by inverted microscopic method; type: tissue-based, Danio rerio; details: in vivo
[8] = Toxicity in 6 hrs post fertilized zebrafish embryo assessed as teratogenic effect by measuring scoliosis up to 50 uM up to 120 hrs post fertilization by inverted microscopic method; set-up: species or system Danio rerio; details: in vivo
[9] = Toxicity in 6 hrs post fertilized zebrafish embryo assessed as teratogenic effect by measuring effect on heart beat frequency up to 50 uM up to 120 hrs post fertilization by inverted microscopic method; set-up: species or system Danio rerio; details: in vivo
[10] = Toxicity in 6 hrs post fertilized zebrafish embryo assessed as teratogenic effect by measuring effect on blood circulation up to 50 uM up to 120 hrs post fertilization by inverted microscopic method; set-up: species or system Danio rerio; details: in vivo
[11] = Toxicity in 6 hrs post fertilized zebrafish embryo assessed as teratogenic effect by measuring pericardial edema up to 50 uM up to 120 hrs post fertilization by inverted microscopic method; set-up: species or system Danio rerio; details: in vivo
[12] = Toxicity in 6 hrs post fertilized zebrafish embryo assessed as teratogenic effect by measuring yolk edema up to 50 uM up to 120 hrs post fertilization by inverted microscopic method; set-up: species or system Danio rerio; details: in vivo
[13] = Toxicity in 6 hrs post fertilized zebrafish embryo assessed as teratogenic effect by measuring yolk absorption up to 50 uM up to 120 hrs post fertilization by inverted microscopic method; set-up: species or system Danio rerio; details: in vivo
[14] = Toxicity in 6 hrs post fertilized zebrafish embryo assessed as teratogenic effect by measuring liver morphology and color up to 50 uM up to 120 hrs post fertilization by inverted microscopic method; type: tissue-based, Danio rerio; details: in vivo
[15] = Toxicity in 6 hrs post fertilized zebrafish embryo assessed as teratogenic effect by measuring growth retardation up to 50 uM up to 120 hrs post fertilization by inverted microscopic method; set-up: species or system Danio rerio; details: in vivo
[16] = Hepatotoxicity in 6 hrs post fertilized transgenic l-fabp:EGFP zebrafish embryo assessed as change in liver area index up to 30 uM up to 120 hrs post fertilization by fluorescence assay; type: toxicity, Danio rerio; details: in vivo
Outline: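 Tg(l-fabp:EGFP) zebrafish embryos exposed from 6 hpf. At 120 hpf, liver area index (liver area/lateral body area) and liver fluorescence assessed by in vivo imaging.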

[17] = Hepatotoxicity in 72 hrs post fertilized transgenic l-fabp:EGFP zebrafish embryo assessed as change in liver fluorescence up to 80 uM up to 120 hrs post fertilization by fluorescence assay; type: toxicity, Danio rerio; details: in vivo
Outline: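 Transgenic Tg(l-fabp:EGFP) zebrafish with fluorescent liver, exposed to compound added at 72 hpf. Liver imaged in vivo at 120 hpf. Read-outs were liver fluorescence and liver area index (liver area divided by lateral body area).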

[18] = Myelotoxicity in 6 hrs post fertilized transgenic mpx:GFP zebrafish embryo assessed as reduction in neutrophil occurrence at >= 80 uM measured at 72 hrs hrs post fertilization by fluorescence assay; set-up: species or system Danio rerio
[19] = system: Zaire ebolavirus; assay: Antiviral activity against VSV pseudotyped Ebolavirus Mayinga expressing GFP infected in human HeLa cells assessed as inhibition of viral infection at 10 uM pre-incubated for 2 hrs followed by viral infection and measured after 8 hrs by cell mask deep red staining based assay; type: functional, organism-based; details: 1976
Outline: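 HeLa cells pretreated 2 h with compound, then infected with rVSV-EBOV-GP-GFP (8 h) or VSV-GFP (6 h), and stained with Cell Mask Deep Red. Relative inhibition = 1 minus (% GFP-expressing cells normalised to mock). Mean ± SD of three replicates, representative of three independent experiments.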

[20] = system: HeLa; assay: Induction of lysosomotropism in human HeLa cells infected with Ebolavirus assessed as increase in fluorescence intensity of acid compartments at 10 uM for 1 hr by Lysosensor DND189 staining based assay; type: functional, cell-based
Outline: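 HeLa cells were pretreated 1 h with compound (Bafilomycin A1 at 0.01 μM as acidification control), then stained with LysoSensor DND 189 for 10 min and washed. Live imaging at Ex/Em 443/505 nm. Fluorescence intensity per area was quantified by image analysis. Eight wells per point, about 3000 cells/well, mean ± SD, three independent experiments.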

[21] = system: HeLa; assay: Induction of lysosomotropism in human HeLa cells infected with Ebolavirus assessed as increase in lysosome concentration in juxtanuclear region at 10 uM for 2 hrs by acridine orange staining based assay; type: functional, cell-based
Outline: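 HeLa cells were pretreated with compound for 2 h, then given acridine orange for 30 min and washed. Red AO fluorescence in acidic compartments was imaged, and total intensity and average area were scored by high-content imaging. Eight wells per point, about 3000 cells/well, mean ± SD, representative of three independent experiments.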

[22] = target: Cathepsin B (Homo sapiens) (UniProt P07858); assay: Inhibition of cathepsin B activity in human HeLa cells at 10 uM after 12 hrs by magic red substrate based fluorescence assay; type: cell-based
Outline: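 HeLa cells were exposed to compound for 12 h, then given the Magic Red cathepsin B peptide reporter, washed, and imaged at Ex/Em 590/630. Total intensity and average area of red fluorescence were scored by high-content analysis. Eight wells per point, about 3000 cells/well, mean ± SD, three independent experiments.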

[23] = system: HeLa; assay: Inhibition of lysosome fusion with autophagosome in human HeLa cells harboring GFP-LC3 assessed as increase in GFP-LC3-2 clustering at <50 uM after 6 hrs by Western blot analysis; type: functional, subcellular
Outline: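 HeLa cells were exposed to compound for 6 h, then lysed and analysed by Western blot.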

**Q.** For CCN(CC)CCCC(C)Nc1ccnc2cc(Cl)ccc12 (stereo not drawn) [CHLOROQUINE], which EC50 [1] is on record?
**A.** 16 µM

**Q.** What about the Activity [2] of the same compound?
**A.** Non-Toxic

**Q.** And the Activity [3]?
**A.** Non-Toxic

**Q.** What about the Activity [4] of the same compound?
**A.** Non-Toxic

**Q.** And the Activity [5]?
**A.** Non-Toxic

**Q.** And the Activity [6]?
**A.** Non-Toxic

**Q.** And the Activity [7]?
**A.** Non-Toxic

**Q.** And the Activity [8]?
**A.** Non-Toxic

**Q.** And the Activity [9]?
**A.** Non-Toxic

**Q.** And the Activity [10]?
**A.** Non-Toxic

**Q.** What about the Activity [11] of the same compound?
**A.** Non-Toxic

**Q.** What about the Activity [12] of the same compound?
**A.** Non-Toxic

**Q.** And the Activity [13]?
**A.** Non-Toxic

**Q.** What about the Activity [14] of the same compound?
**A.** Non-Toxic

**Q.** And the Activity [15]?
**A.** Non-Toxic

**Q.** And the Activity [16]?
**A.** Toxic

**Q.** And the Activity [17]?
**A.** Toxic

**Q.** And the Activity [18]?
**A.** Toxic

**Q.** And the Activity [19]?
**A.** Active

**Q.** And the Activity [20]?
**A.** inactive

**Q.** And the Activity [21]?
**A.** Active

**Q.** What about the inhibition [22] of the same compound?
**A.** inactive

**Q.** And the inhibition [23]?
**A.** inactive
